# Measured values taken from ChEMBL document CHEMBL1148198, “Inhibition of HIV-1 envelope-mediated fusion by synthetic batzelladine analogues” (J Nat Prod, 2004).
# Activity calls are given as the source filed them. The rule behind the calls is not given here.
# Tested on: not listed separately
# Assay: (§1) Inhibition of HIV1 envelope glycoprotein gp160-mediated cell fusion by cell-cell fusion assay
# Parameters: species or system Human immunodeficiency virus 1
# How it was run: (§2)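 Cell-cell fusion driven by HIV-1 Env from LAV (X4) and SF162 (R5) strains. Inhibitor added to wells at increasing concentrations; run in duplicate on at least two separate days. Percent fusion fitted by nonlinear least squares to % fusion = 100/(1 + KA[I]), where KA is the equilibrium association constant for inhibitor binding to gp120.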
row,IC50 [µM],Compound
1,0.8,CCCCCCCCC[C@@H]1C[C@@H]2CCC3=C(C(=O)O[C@H](C)CCCCC[C@@H]4C[C@@H]5CC[C@@H]6C[C@H](C)NC(=[N+]65)N4)[C@@H](C)NC(=[N+]32)N1
2,5.3,CC(=O)CC(=O)O[C@@H](C)CCCCC[C@H]1C[C@H]2CC[C@H]3C[C@@H](C)NC(=[N+]23)N1
3,17,CC(=O)CC(=O)O[C@@H](C)CCCCC[C@@H]1C[C@@H]2CC[C@@H]3C[C@H](C)NC(=[N+]32)N1
4,1.8,CCCCCCCCC[C@@H]1C[C@@H]2CC[C@H]3C(C(=O)O[C@@H](C)CCCCC[C@@H]4C[C@@H]5CC[C@@H]6C[C@H](C)NC(=[N+]65)N4)=C(C)NC(=[N+]23)N1
5,6.2,CCCCCCCCC[C@H](O)C[C@@H]1CC[C@H]2C(C(=O)O[C@H](C)CCCCC[C@H]3C[C@H]4CC[C@H]5C[C@@H](C)NC(=[N+]45)N3)=C(C)NC(N)=[N+]12
6,4.5,C=CCOC(=O)C1=C(CCCCC[C@@H](C)O[Si](C)(C)C(C)(C)C)NC2=[N+]3[C@H](CC[C@@H]13)C[C@H](C)N2
7,7.7,CCCCCCCCC[C@H](O)C[C@@H]1CC[C@H]2C(C(=O)O[C@@H](C)CCCCC[C@@H]3C[C@@H]4CC[C@@H]5C[C@H](C)NC(=[N+]54)N3)=C(C)NC(N)=[N+]12
8,3,CCCCCCCCC[C@@H]1C[C@@H]2CC[C@H]3[C@H](C(=O)O[C@H](C)CCCCC[C@@H]4C[C@@H]5CC[C@@H]6C[C@H](C)NC(=[N+]65)N4)[C@@H](C)NC(=[N+]23)N1
9,3.5,CCCCCCCCC[C@@H]1C[C@@H]2CC[C@H]3C(C(=O)OC(C)(C)C)=C(C)NC(=[N+]23)N1
10,2.5,CCCCCCCCC[C@@H]1C[C@@H]2CC[C@H]3[C@H](C(=O)O[C@H](C)CCCCC[C@@H]4C[C@@H]5CC[C@@H]6C[C@H](C)NC(=[N+]65)N4)[C@H](C)NC(=[N+]23)N1

# Tested on: Human immunodeficiency virus 1
# Assay: as §1
# How it was run: as §2
row,Activity,Compound
1,inactive,CCCCCCCCC[C@H]1C[C@H]2CC[C@H]3C(C(=O)OCc4ccc(COC(=O)C5=C(C)NC6=[N+]7[C@H](CC[C@@H]57)C[C@H](CCCCCCCCC)N6)cc4)=C(C)NC(=[N+]23)N1
2,inactive,CCCCCCCCC[C@H]1C[C@H]2CC[C@H]3C(C(=O)OCCCCCCCCOC(=O)C4=C(C)NC5=[N+]6[C@H](CC[C@@H]46)C[C@H](CCCCCCCCC)N5)=C(C)NC(=[N+]23)N1

# Tested on: Human immunodeficiency virus 1
# Assay: Inhibition of HIV1 envelope glycoprotein gp160-mediated cell fusion at 100 µM by cell-cell fusion assay
row,Activity,Compound
1,inactive,CCCCCCCCC[C@H]1C[C@H]2CC[C@H]3C(C(=O)OCc4ccc(COC(=O)C5=C(C)NC6=[N+]7[C@H](CC[C@@H]57)C[C@H](CCCCCCCCC)N6)cc4)=C(C)NC(=[N+]23)N1
2,inactive,CCCCCCCCCC1=C(C(=O)OCc2ccc(COC(=O)C3=C(CCCCCCCCC)NC4=[N+]5[C@H](CC[C@@H]35)C[C@H](CCCCCCC)N4)cc2)[C@@H]2CC[C@@H]3C[C@H](CCCCCCC)NC(=[N+]32)N1
